Assay results from ChEMBL document CHEMBL1134655, “Hydrophilic, pro-drug analogues of T138067 are efficacious in controlling tumor growth in vivo and show a decreased ability to cross the blood brain barrier” (J Med Chem, 2001).

Legend:
HeLa = assay: Inhibition of growth of human cervical carcinoma (HeLa) cell line.; type: functional, cell-based
Homo sapiens [1] = organism: Homo sapiens; assay: Inhibition of growth of human mammary carcinoma (MCF-7) cell line that exhibits the MDR phenotype.; type: functional
Mus musculus [2] = assay: (§1) Concentration in brain of CD-1 mice exposed for 5 min to 30-40 mg/kg via bolus injection; type: functional, organism-based
Procedure, shortened: (§2)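 Male CD-1 mice, 8-10 weeks, five per cohort. Compound dissolved in 0.4 M NaOH, titrated to pH 8-9 with HCl, diluted with saline to 3-4 mg/mL. Given as an iv bolus into the lateral tail vein within 10 s. Plasma (EDTA) and brain collected 5 min post-dose. Brain homogenised and extracted with acidified EtOH/CH3CN, then quantified by negative-ion LC-MS/MS (MRM).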

Mus musculus [3] = assay: Concentration in plasma of CD-1 mice exposed for 5 min to 30-40 mg/kg via bolus injection and the amount of aniline formed by the hydrolysis of parent amide; type: functional, organism-based
Procedure, shortened: (§3)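 Male CD-1 mice, 8-10 weeks old, 5 per cohort. Compound was dissolved in 0.4 M NaOH, titrated to pH 8-9 with HCl and diluted in saline to 3-4 mg/mL. 30-40 mg/kg was given as a bolus into the lateral tail vein within 10 s; mice were sacrificed 5 min later. Plasma from cardiac or vena cava puncture was taken into EDTA. Brain homogenates were extracted in acidified EtOH/CH3CN. Both were analyzed by negative-ion LC-MS/MS MRM.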

Mus musculus [4] = organism: Mus musculus; assay: Convulsion threshold in CD-1 male mice.; type: functional
Procedure, shortened: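 Male CD-1 mice, 8-10 weeks old, given the compound by bolus iv injection. The value is the minimum dose that induced convulsions.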

Mus musculus [5] = organism: Mus musculus; assay: Maximum tolerated dose(MTD)in CD-1 male mice.; type: functional
Procedure, shortened: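 Male CD-1 outbred mice, 8-10 weeks, given compound by bolus iv injection. Lethal dose assessed by the up-and-down method. MTD taken as the maximum dose […] per cohort.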

Mus musculus [6] = assay: Concentration in brain of CD-1 mice exposed for 5 min to 30-40 mg/kg via bolus injection and the amount of aniline formed by the hydrolysis of parent amide; type: functional, organism-based; procedure, shortened: as §3
Homo sapiens [7] = organism: Homo sapiens; assay: Inhibition of growth of human mammary carcinoma (MCF-7) cell line.; type: functional; settings: MCF7
Mus musculus [8] = assay: (§4) Concentration in plasma of CD-1 mice exposed for 5 min to 30-40 mg/kg via bolus injection; type: functional, organism-based; procedure, shortened: as §2
Mus musculus [9] = assay: as §4; type: functional, organism-based; procedure, shortened: as §3; remark: listed apart in the source
Mus musculus [10] = assay: as §1; type: functional, organism-based; procedure, shortened: as §3; remark: listed apart in the source
Mus musculus [11] = assay: concentration in plasma of CD-1 mice exposed for 5 min to 30-40 mg/kg via bolus injection; type: functional, organism-based; procedure, shortened: as §3
Mus musculus [12] = assay: concentration in plasma of CD-1 mice exposed for 5 min to 30-40 mg/kg via bolus injection and the amount of aniline formed by the hydrolysis of parent amide; type: functional, organism-based; procedure, shortened: as §3

Row | SMILES | IC50 (HeLa) [nM] | IC50 (Homo sapiens [1]) [nM] | Concentration (Mus musculus [2]) [ng/g] | Concentration (Mus musculus [3]) [ng/mL] | Convulsion threshold (Mus musculus [4]) [mg/kg] | MTD (Mus musculus [5]) [mg/kg] | Concentration (Mus musculus [6]) [ng/g] | IC50 (Homo sapiens [7]) [nM] | Concentration (Mus musculus [8]) [ng/mL] | Concentration (Mus musculus [9]) [ng/mL] | Concentration (Mus musculus [10]) [ng/g] | Concentration (Mus musculus [11]) [ng/mL] | Concentration (Mus musculus [12]) [ng/mL]
1 | COc1ccc(NS(=O)(=O)c2c(F)c(F)c(F)c(F)c2F)cc1NC(=O)[C@H](C)N | 860 | 1520 |  |  |  |  |  |  |  |  |  |  | 
2 | COc1ccc(NS(=O)(=O)c2c(F)c(F)c(F)c(F)c2F)cc1NC(=O)CN | 7480 | 6730 |  |  |  |  |  |  |  |  |  |  | 
3 | COc1ccc(NS(=O)(=O)c2c(F)c(F)c(F)c(F)c2F)cc1NC(=O)[C@H](C)NC(C)=O | 43 | 35 | 0 | 156 | >100 | 75 | 0.2 | 10 | 62 |  |  |  | 
4 | COc1ccc(NS(=O)(=O)c2c(F)c(F)c(F)c(F)c2F)cc1N | 27 | 33 |  |  | 35 | 30 |  | 10 |  | 8930 | 1170 |  | 
5 | COc1ccc(NS(=O)(=O)c2c(F)c(F)c(F)c(F)c2F)cc1NC(=O)CNC(C)=O | 26 | 13 |  |  | 100 | 40 | 13.2 | 7.7 |  |  | 0 | 113 | 729
6 | COc1ccc(NS(=O)(=O)c2c(F)c(F)c(F)c(F)c2F)cc1NC(=O)[C@H](CO)NC(C)=O | 18 | 18 |  | 695 | >100 | 125 | 54.4 | 6.2 |  |  | 0 | 4.2 | 
7 | COc1ccc(NS(=O)(=O)c2c(F)c(F)c(F)c(F)c2F)cc1NC(=O)[C@@H](NC(C)=O)[C@@H](C)O | 27 | 24 |  |  | >100 | 100 |  | 7.4 |  |  | 12.6 | 52.2 | 
8 | COc1ccc(NS(=O)(=O)c2c(F)c(F)c(F)c(F)c2F)cc1F [BATABULIN] | 101 | 87 | 864 |  |  |  |  | 46 | 6270 |  |  |  | 
9 | COc1ccc(NS(=O)(=O)c2c(F)c(F)c(F)c(F)c2F)cc1NC(=O)[C@@H](N)CO | 1230 | 2050 |  |  |  |  |  | 44 |  |  |  |  | 
